Measurements as given in ChEMBL document CHEMBL4842326, “Design, synthesis and biological evaluation of 3, 4-disubstituted-imidazolidine-2, 5-dione derivatives as HDAC6 selective inhibitors” (Eur J Med Chem, 2021).
Calls of active or inactive are those of the source. The rule behind the calls is not given here.

Assays:
[1] = Stability of the compound in rabbit plasma assessed as decrease in compound degradation incubated up to 12 hrs by HPLC analysis; format: ADME, cell-free, Oryctolagus cuniculus
HL-60 [2] = experiment: Induction of apoptosis in human HL-60 cells assessed as viable cells at 3 uM after 48 hrs by Annexin V-FITC/propidium iodide staining based flow cytometric analysis (reference value: 93.4%); format: functional; details: read-out: Activity
Summary of the method: (§1)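 HL-60 cells (1 × 10^6/well) exposed 48 h to compound dilutions, collected, PBS-washed, resuspended in Annexin V-FITC binding buffer, stained with propidium iodide and Annexin V-FITC for 15 min, then analysed by flow cytometry.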

[3] = target: T1, Protein deacetylase HDAC6 (Homo sapiens) (UniProt Q9UBN7); experiment: Inhibition of HDAC6 in human HL-60 cells assessed as increase in acetylation of alpha tubulin by Western blot analysis; format: cell-based; details: TDE = time-dependent effect
T1 sequence (whole entry): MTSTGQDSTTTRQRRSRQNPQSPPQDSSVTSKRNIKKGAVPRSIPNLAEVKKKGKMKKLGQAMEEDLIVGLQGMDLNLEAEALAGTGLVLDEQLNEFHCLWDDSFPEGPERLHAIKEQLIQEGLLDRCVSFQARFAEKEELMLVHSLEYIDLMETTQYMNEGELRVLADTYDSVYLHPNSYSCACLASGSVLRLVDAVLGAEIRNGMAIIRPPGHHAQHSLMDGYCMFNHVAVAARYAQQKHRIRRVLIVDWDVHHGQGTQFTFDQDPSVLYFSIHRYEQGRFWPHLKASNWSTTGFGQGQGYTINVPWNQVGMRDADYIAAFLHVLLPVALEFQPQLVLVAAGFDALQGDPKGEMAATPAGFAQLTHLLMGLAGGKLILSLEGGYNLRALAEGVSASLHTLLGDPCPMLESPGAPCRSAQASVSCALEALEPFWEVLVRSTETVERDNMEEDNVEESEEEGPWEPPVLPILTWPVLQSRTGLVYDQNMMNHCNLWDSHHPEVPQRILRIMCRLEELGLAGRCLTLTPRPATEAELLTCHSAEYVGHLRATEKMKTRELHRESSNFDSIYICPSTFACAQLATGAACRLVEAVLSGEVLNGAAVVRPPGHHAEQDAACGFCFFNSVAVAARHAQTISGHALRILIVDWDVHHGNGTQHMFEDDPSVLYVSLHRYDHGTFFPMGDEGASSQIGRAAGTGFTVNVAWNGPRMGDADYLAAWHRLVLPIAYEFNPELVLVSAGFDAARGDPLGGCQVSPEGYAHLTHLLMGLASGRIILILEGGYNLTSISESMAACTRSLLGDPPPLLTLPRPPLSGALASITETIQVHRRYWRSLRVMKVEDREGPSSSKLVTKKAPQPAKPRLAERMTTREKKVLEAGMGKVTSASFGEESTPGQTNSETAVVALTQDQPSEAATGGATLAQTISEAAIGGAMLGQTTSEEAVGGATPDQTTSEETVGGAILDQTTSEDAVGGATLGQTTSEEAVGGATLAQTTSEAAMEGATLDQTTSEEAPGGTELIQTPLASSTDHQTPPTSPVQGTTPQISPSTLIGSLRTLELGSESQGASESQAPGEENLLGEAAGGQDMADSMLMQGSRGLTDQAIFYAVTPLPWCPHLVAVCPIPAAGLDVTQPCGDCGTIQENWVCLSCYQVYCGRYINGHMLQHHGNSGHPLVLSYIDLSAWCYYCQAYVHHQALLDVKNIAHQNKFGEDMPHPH
Summary of the method: (§2)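 HL-60 cells treated 12 h or 24 h, pelleted, lysed in RIPA with 1 mM PMSF on ice 30 min, cleared at 4 °C; lysates run on 12.5% SDS-PAGE, blotted to PVDF, blocked in 5% milk 1 h, probed overnight at 4 °C for acetyl-α-tubulin, acetyl-H3 and GAPDH, secondary 1 h, ECL detection.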

Jurkat = experiment: Antiproliferative activity against human Jurkat cells assessed as inhibition of cell proliferation after 48 hrs by MTT assay; format: functional, cell-based
Summary of the method: (§3)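 Leukemia/myeloma lines grown in RPMI1640 with 10% FBS at 37 °C, 5% CO2; seeded at 3500–4000 cells/well, cultured overnight, then exposed to serial dilutions for 48 h.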

[4] = target: T1, Protein deacetylase HDAC6 (Homo sapiens); experiment: Inhibition of HDAC6 in human HL-60 cells assessed as increase in acetylation of alpha tubulin measured up to 24 hrs by Western blot analysis; format: cell-based; details: time hrs <=24; summary of the method: as §2
Homo sapiens [5] = species on record: Homo sapiens; experiment: Selectivity ratio of IC50 for HDAC1 (unknown origin) to IC50 for HDAC6 (unknown origin)
HEL = experiment: Antiproliferative activity against human HEL cells assessed as inhibition of cell proliferation after 48 hrs by MTT assay; format: functional, cell-based; summary of the method: as §3
HL-60 [6] = experiment: Induction of apoptosis in human HL-60 cells at 3 uM measured after 48 hrs by TUNEL staining based fluorescence microscopy; format: functional, cell-based
Summary of the method: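 HL-60 cells (1 × 10^6/well) given 3 µM compound or vehicle (0.2% DMSO) for 48 h; washed in cold PBS, fixed in paraformaldehyde 30 min, permeabilised with 0.5% Triton X-100 for 5 min, labelled 60 min with FITC-12-dUTP plus terminal deoxynucleotidyl transferase, washed twice, green fluorescence imaged by microscopy.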

HL-60 [7] = experiment: Induction of apoptosis in human HL-60 cells assessed as necrotic cells at 3 uM after 48 hrs by Annexin V-FITC/propidium iodide staining based flow cytometric analysis (reference value: 0.017%); format: functional; summary of the method: as §1
HUVEC = experiment: Cytotoxicity against human HUVEC cells assessed as decrease in cell viability after 48 hrs by MTT assay; format: cell-based
Summary of the method: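 Normal cells: HUVECs in RPMI1640 with 10% FBS plus 0.1% heparin, GEC-1 in RPMI1640 with 10% FBS. Seeded 8 h, then treated with serial dilutions for 48 h; 0.5% MTT for 4 h, supernatant removed, DMSO added, absorbance read at 570 nm.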

Histone deacetylase 2 = Histone deacetylase 2 (Homo sapiens, UniProt Q92769)
HL-60 [8] = experiment: Induction of apoptosis in human HL-60 cells assessed as activation of caspase-3 at 3 uM measured by fluorescence assay; format: functional, cell-based
Homo sapiens [9] = species on record: Homo sapiens; experiment: Selectivity ratio of IC50 for HDAC2 (unknown origin) to IC50 for HDAC6 (unknown origin)
Histone deacetylase 1 = Histone deacetylase 1 (Homo sapiens, UniProt Q13547); experiment: Inhibition of HDAC1 (unknown origin) using Ac-LeuGlyLys(Ac)-AMC as substrate preincubated for 10 mins followed by substrate addition and further incubated for incubated for 1 hrs by fluorescence microtiter plate reader assay
[10] = target: T2, Protein deacetylase HDAC6 (Homo sapiens, UniProt Q9UBN7); experiment: Inhibition of HDAC6 (unknown origin) using Ac-LeuGlyLy-s(Ac)-AMC as substrate preincubated for 10 mins followed by substrate addition and further incubated for 2 hrs by fluorescence microtiter plate reader assay
T2 sequence (Q9UBN7 whole entry): T1 sequence (whole entry)

Histone deacetylase 1, sequence (Q13547 whole entry): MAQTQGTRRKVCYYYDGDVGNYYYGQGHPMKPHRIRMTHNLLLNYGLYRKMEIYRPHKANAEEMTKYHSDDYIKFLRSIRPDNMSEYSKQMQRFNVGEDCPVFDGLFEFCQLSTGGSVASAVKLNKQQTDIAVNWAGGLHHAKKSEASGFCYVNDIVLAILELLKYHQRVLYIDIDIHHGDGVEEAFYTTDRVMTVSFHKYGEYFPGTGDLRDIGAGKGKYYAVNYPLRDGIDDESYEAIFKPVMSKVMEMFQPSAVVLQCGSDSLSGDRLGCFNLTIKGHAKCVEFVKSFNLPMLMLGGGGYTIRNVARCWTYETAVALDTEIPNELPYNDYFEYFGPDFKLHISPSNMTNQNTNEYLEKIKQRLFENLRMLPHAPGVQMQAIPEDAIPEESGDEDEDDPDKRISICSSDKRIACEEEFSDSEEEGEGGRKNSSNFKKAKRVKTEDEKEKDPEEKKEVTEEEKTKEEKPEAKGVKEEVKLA
Histone deacetylase 2, sequence (Q92769 whole entry): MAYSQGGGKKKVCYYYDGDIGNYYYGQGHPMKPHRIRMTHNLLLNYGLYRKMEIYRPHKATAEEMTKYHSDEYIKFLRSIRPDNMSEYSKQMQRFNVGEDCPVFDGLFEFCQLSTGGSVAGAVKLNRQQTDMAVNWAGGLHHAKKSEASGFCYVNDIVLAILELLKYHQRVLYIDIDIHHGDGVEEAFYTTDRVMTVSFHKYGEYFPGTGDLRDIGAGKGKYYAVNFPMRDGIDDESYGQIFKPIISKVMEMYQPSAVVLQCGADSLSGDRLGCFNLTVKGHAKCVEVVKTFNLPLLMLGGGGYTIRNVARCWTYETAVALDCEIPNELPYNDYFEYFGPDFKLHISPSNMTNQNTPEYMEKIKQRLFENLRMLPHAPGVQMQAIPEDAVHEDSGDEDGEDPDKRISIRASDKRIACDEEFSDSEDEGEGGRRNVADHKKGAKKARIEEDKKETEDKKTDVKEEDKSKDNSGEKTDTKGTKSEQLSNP

In the case of `O=C(NO)c1ccc(CN2C(=O)C(Cc3ccccc3)N(Cc3cccnc3)C2=O)cc1` (racemic), the Stabilty [1] is reported as “Stable”, the viability at 3 µM (HL-60 [2]) is reported as 79.4% and the inhibition [3] is reported as “Tde”. The IC50 (Jurkat) was 9.29 µM, the inhibition [4] was “Dose-Dependent Effect” and the Ratio IC50 (Homo sapiens [5]) was 5540. The IC50 (HEL) was 4.58 µM, the Activity (HL-60 [6]) was “Active” and the Activity (HL-60 [7]) was 0.035%. The IC50 (HUVEC) was 83.1 µM, the IC50 (Histone deacetylase 2) was 12.3 µM and the Activity (HL-60 [8]) was “Active”. For the same compound, the Ratio IC50 (Homo sapiens [9]) was 5860, the IC50 (Histone deacetylase 1) was 11.6 µM and the IC50 [10] was 0.0021 µM.
